Calls of active or inactive are those of the source.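 How the source made its calls, unless noted: active means GFP response above 150% of the DMSO level; inconclusive means fewer than 70 events counted for a yeast strain; inactive means the rest.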
Legend:
[1] = hit retest on RPL19A-GFP reporter strain – cell-based, S. cerevisiae, flow cytometry, cherry picks, mother/daughter gates, confirmation (AID 2270;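 active means GFP response below 50% of the DMSO control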); conditions: 3 h, at 10 µM, stronger effect = lower value, 100 = same GFP as DMSO wells
[2] = yeast TOR pathway reporter LAP4-GFP change – cell-based, cherry picks, flow cytometry, mother/daughter gates, confirmation (AID 2271;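 active means GFP response above 150% of the DMSO control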;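 further: ratio of sample to DMSO plate mean so 100% equals DMSO level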); conditions: S. cerevisiae LAP4-GFP strain, 3 h, at 10 µM, stronger effect = higher value, 100 means same as DMSO control
Procedure, shortened: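 Material – Alexa Fluor 633-labelled Saccharomyces cerevisiae GFP-fusion strain, single-plex · Incubation – compound exposure 3 h at 30 °C, end-over-end rotation · Measured by – GFP by flow cytometry · Measure – median GFP fluorescence as percent of plate-mean DMSO wells · Control set – positive rapamycin (400 ng/mL), negative DMSO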

[3] = TOR pathway reporter MEP2-GFP, retest of hits – S. cerevisiae, flow cytometry GFP, cherry picks, confirmation (AID 2272;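 active means GFP response above 150% of the DMSO control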;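 further: ratio of well signal to plate DMSO mean so 100% equals DMSO level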); conditions: S. cerevisiae MEP2-GFP strain, 3 h, at 10 µM, stronger effect = higher value
[4] = yeast AGP1-GFP fluorescence change, single-dose – cell-based, flow cytometry, S. cerevisiae, cherry picks, confirmation (AID 2273);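 further: median GFP channel fluorescence over the whole cell population gate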; conditions: S. cerevisiae AGP1-GFP strain, 3 h, at 10 µM
[5] = TOR pathway CIT2 reporter hit retest – S. cerevisiae, GFP fusion, cherry picks, mother/daughter gates, confirmation (AID 2274); conditions: S. cerevisiae CIT2-GFP strain, flow cytometry, 3 h, at 10 µM, stronger effect = higher value
[6] = measured here: daughter cell gate
[7] = measured here: mother cell gate
[8] = measured here: daughter cell gate response
[9] = measured here: mother cell gate response

| SMILES | GFP response vs DMSO [1] | GFP response vs DMSO [1, 6] | GFP response vs DMSO [1, 7] | GFP response relative to DMSO [2] | GFP response relative to DMSO [2, 8] | GFP response relative to DMSO [2, 9] | GFP response vs DMSO [3] | GFP response, % of DMSO [4] | GFP response, % of DMSO [5] | GFP response, % of DMSO [5, 6] | GFP response, % of DMSO [5, 7] |
| --- | --- | --- | --- | --- | --- | --- | --- | --- | --- | --- | --- |
| CC1=NNC(=O)/C1=C\c1cn(-c2ccccc2)nc1-c1ccccc1 | 98% (inactive) | 82.8% | 95.5% | 242% (active) | 164% | 236% | 110% (inactive) | 124% (inactive) | 115% (inactive) | 93.7% | 104% |
| O=C(O)CCc1ccc(-c2ccccc2)o1 | 94.4% (inactive) | 92.6% | 96.4% | 139% (inactive) | 138% | 138% | 96.2% (inactive) | 93.1% (inactive) | 94% (inactive) | 95.4% | 92.6% |
| CCC(=O)Nc1nc(C)c(-c2csc(Nc3cccc(C(=O)O)c3)n2)s1 | 97.3% (inactive) | 97.8% | 97.3% | 85.8% (inactive) | 89.8% | 87.3% | 101% (inactive) | 94.8% (inactive) | 100% (inactive) | 101% | 100% |
| Cc1cc(/C=C2/SC(=S)N(c3cccc(Cl)c3)C2=O)c(C)n1-c1cccnc1 | 107% (inactive) | 106% | 108% | 133% (inactive) | 125% | 136% | 135% (inactive) | 110% (inactive) | 118% (inactive) | 117% | 117% |
| O=C(Oc1c(Cl)cc(Cl)c2cccnc12)c1cccc([N+](=O)[O-])c1 | 106% (inactive) | 92.9% | 108% | 244% (active) | 183% | 236% | 133% (inactive) | 101% (inactive) | 134% (inactive) | 121% | 131% |
| COc1ccc(N2CCN(C(=O)c3ccc(C)cc3Cl)CC2)cc1 | 101% (inactive) | 98.1% | 102% | 97.4% (inactive) | 98.7% | 99.3% | 104% (inactive) | 95.9% (inactive) | 92.6% (inactive) | 93.2% | 92.3% |
| N/C(=N\OC(=O)c1ccccc1Cl)c1ccc(Cl)cc1 | 101% (inactive) | 101% | 101% | 135% (inactive) | 115% | 135% | 108% (inactive) | 77.2% (inactive) | 130% (inactive) | 117% | 132% |
| CC(C)c1ccc(C(=O)N/N=C/c2cccc(Cl)c2Cl)cc1 | 93.4% (inactive) | 88% | 92.6% | 112% (inactive) | 110% | 116% | 103% (inactive) | 95.7% (inactive) | 87.2% (inactive) | 83% | 85.8% |
| C=CCNC(=S)N/N=C(\C)c1cccc(OC)c1 | 100% (inactive) | 102% | 101% | 98.8% (inactive) | 99.3% | 97.5% | 99.5% (inactive) | 95.2% (inactive) | 96.4% (inactive) | 96.4% | 93.3% |
| CCOc1cc(/C=C2\N=C(C)OC2=O)cc(Br)c1OCC(=O)OC | 98.2% (inactive) | 100% | 96.9% | 133% (inactive) | 128% | 134% | 102% (inactive) | 94% (inactive) | 99.3% (inactive) | 102% | 94.5% |
| Cc1noc2ncnc(Sc3ccc(Br)cc3)c12 | 97.2% (inactive) | 94.2% | 94.7% | 137% (inactive) | 133% | 135% | 103% (inactive) | 98.8% (inactive) | 108% (inactive) | 106% | 105% |
| CCc1nnc(NC(=O)c2ccc(S(=O)(=O)N(CC)Cc3ccccc3)cc2)o1 | 98.4% (inactive) | 97.8% | 98.8% | 102% (inactive) | 105% | 99.5% | 102% (inactive) | 101% (inactive) | 105% (inactive) | 106% | 104% |
| CCc1ccc2c(c1)C1(NN=C(c3cccc4ccccc34)S1)C(=O)N2 (stereo not drawn) | 96% (inactive) | 96.7% | 93.1% | 111% (inactive) | 105% | 114% | 97.2% (inactive) | 102% (inactive) | 93.1% (inactive) | 99.3% | 88.2% |
| CCCc1[nH]nc2c1C(c1ccccc1OCC)C(C#N)=C(N)O2 (stereo not drawn) | 98.4% (inactive) | 99.5% | 98% | 99.8% (inactive) | 98.7% | 101% | 100% (inactive) | 102% (inactive) | 99.1% (inactive) | 96.5% | 98.7% |
| COc1cc(OC)cc(-c2nc(-c3ccccc3OC)no2)c1 | 97.8% (inactive) | 99.3% | 95.6% | 97.7% (inactive) | 97.5% | 101% | 114% (inactive) | 108% (inactive) | 107% (inactive) | 108% | 107% |
| COc1cccc(C2CC(c3c(-c4ccccc4)c4cc(Cl)ccc4[nH]c3=O)=NN2S(C)(=O)=O)c1OC (stereo not drawn) | 94.3% (inactive) | 96.5% | 95% | 100% (inactive) | 101% | 99.5% | 99.5% (inactive) | 102% (inactive) | 101% (inactive) | 102% | 98% |
| NC(=O)c1ccccc1-c1nc(-c2ccccc2)no1 | 97.6% (inactive) | 96.1% | 96.7% | 101% (inactive) | 97.5% | 102% | 109% (inactive) | 102% (inactive) | 105% (inactive) | 101% | 104% |

| SMILES | GFP response vs DMSO [1] | GFP response vs DMSO [1, 6] | GFP response vs DMSO [1, 7] | GFP response relative to DMSO [2] | GFP response relative to DMSO [2, 8] | GFP response relative to DMSO [2, 9] | GFP response vs DMSO [3] | GFP response, % of DMSO [4] | GFP response, % of DMSO [5] | GFP response, % of DMSO [5, 6] | GFP response, % of DMSO [5, 7] |
| --- | --- | --- | --- | --- | --- | --- | --- | --- | --- | --- | --- |
| Cc1ccccc1C(=O)Nc1cccc(C#N)c1 | 95.6% (inactive) | 96.7% | 94.2% | 97.7% (inactive) | 99% | 97.4% | 108% (inactive) | 99.8% (inactive) | 97.2% (inactive) | 99.3% | 97.1% |
| Cc1ccnc(N2C(=O)c3cccc4c([N+](=O)[O-])ccc(c34)C2=O)c1 | 102% (inactive) | 101% | 95% | 182% (active) | 177% | 178% | 318% (active) | 123% (inactive) | 177% (active) | 159% | 164% |
| O=C1c2ccccc2C(=O)C2OC12 (stereo not drawn) | 101% (inactive) | 99.6% | 88.1% | 218% (active) | 179% | 201% | 226% (active) | 133% (inactive) | 101% (inactive) | 100% | 85.8% |
| O=C(Cn1cc(/C=C\[N+](=O)[O-])c2ccccc21)Nc1ccccc1 | 97.4% (inactive) | 97.4% | 97.6% | 94.1% (inactive) | 94.4% | 94% | 98.3% (inactive) | 94.7% (inactive) | 99.7% (inactive) | 101% | 99.7% |
| COc1cc(/C=C2\C(=O)N(CCC#N)N=C2C)c(Br)cc1OC(C)C | 105% (inactive) | 103% | 102% | 165% (active) | 145% | 168% | 107% (inactive) | 100% (inactive) | 93.9% (inactive) | 94.8% | 90.2% |
| Cc1ccc(-c2ccc(/C=N/NC(N)=S)o2)cc1 | 98.6% (inactive) | 95% | 98.7% | 112% (inactive) | 113% | 115% | 102% (inactive) | 91.9% (inactive) | 97.8% (inactive) | 94.8% | 96.6% |
| O=C1Nc2ccc(Br)cc2/C1=C/C(=O)c1ccc2c(c1)OCO2 | 101% (inactive) | 99.4% | 98.9% | 125% (inactive) | 117% | 130% | 105% (inactive) | 94.5% (inactive) | 101% (inactive) | 101% | 96.1% |
| COc1ccc(S(=O)(=O)N2CCC(O)(c3ccc(Cl)cc3)CC2)cc1 | 101% (inactive) | 99.6% | 101% | 97.9% (inactive) | 97.6% | 97.2% | 105% (inactive) | 91.9% (inactive) | 107% (inactive) | 106% | 104% |
| Cc1cccc(Nc2nc(-c3ccccn3)cs2)n1 | 77.9% (inactive) | 104% | 66.6% | 137% (inactive) | 138% | 120% | 110% (inactive) | 89.8% (inactive) | 100% (inactive) | 121% | 83.7% |
| O=C(c1ccccc1F)N1CCN(c2ccccc2F)CC1 | 101% (inactive) | 99.8% | 102% | 98.7% (inactive) | 100% | 99.3% | 100% (inactive) | 95% (inactive) | 104% (inactive) | 105% | 105% |
| O=[N+]([O-])/C=C/c1c(OCc2ccccc2)ccc2ccccc12 | 102% (inactive) | 104% | 101% | 112% (inactive) | 106% | 118% | 98.8% (inactive) | 102% (inactive) | 99.7% (inactive) | 103% | 94.7% |
| N#C/C(=C\c1c(N2CCN(c3ccccc3)CC2)nc2ccccn2c1=O)C(N)=O | 104% (inactive) | 99.1% | 99.3% | 97% (inactive) | 97.5% | 98.4% | 105% (inactive) | 106% (inactive) | 98.8% (inactive) | 99.2% | 88.2% |
| O=[N+]([O-])c1cccc(-c2ccc(/C=N/Nc3nc(N4CCCCC4)nc(N4CCCCC4)n3)o2)c1 | 96.8% (inactive) | 94.3% | 98.2% | 118% (inactive) | 114% | 123% | 108% (inactive) | 105% (inactive) | 101% (inactive) | 95.2% | 102% |
| Cc1ccc2c(c1)c1c(c(=O)n(-c3ccccc3C)c(=O)n1CC(=O)NCC1CCCO1)n2C (stereo not drawn) | 98.4% (inactive) | 99.9% | 97.2% | 102% (inactive) | 101% | 101% | 100% (inactive) | 98.3% (inactive) | 103% (inactive) | 103% | 102% |
| CCc1ccc(OCC(=O)NNC(=S)NC(=O)C2CC2)c(Br)c1 | 82.8% (inactive) | 97.6% | 70.1% | 204% (active) | 164% | 203% | 126% (inactive) | 90.5% (inactive) | 115% (inactive) | 110% | 105% |
| CCCCCCCCC/C(=N\O)c1ccccn1 | 85% (inactive) | 81.4% | 82.6% | 214% (active) | 170% | 213% | 108% (inactive) | 89.3% (inactive) | 97.2% (inactive) | 90.5% | 97.1% |
